Results on 18 compounds are retold here after ChEMBL document CHEMBL1147196, “Chemotherapy of leishmaniasis. Part V: Synthesis and in vitro bioevaluation of novel pyridinone derivatives” (Eur J Med Chem, 2007).

Test [1] deals with Leishmania donovani. Nature of the test: Antipromastigote activity against Leishmania donovani MHOM IN/Dd8 assessed as luciferase activity after 72 hrs. Type of test: functional, organism-based. As to conditions: for IC50 / IC90: MHOM IN/Dd8, 72 h. Put shortly: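 Firefly-luciferase-transfected promastigotes kept in medium 199 + 10% FCS, penicillin/streptomycin, G418 selection. Late-log cells seeded 5 × 10^5/well, 72 h with serial dilutions (2.5–50 mg/ml as printed) in DMSO; DMSO dilution controls. Aliquot mixed 1:1 with Steady-Glo, luminescence (RLU). % inhibition = (N−n)/N × 100 vs untreated control; IC50 by probit analysis.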

Test [2] has as its system Leishmania donovani. The test can be described thus: Antiamastigote activity against Leishmania donovani MHOM IN/Dd8 in mouse J-774A.1 cells by luciferase reporter gene assay after 72 hrs. Type of test: functional, organism-based, J774.A1. As to conditions: for IC50: Leishmania donovani, MHOM IN/Dd8, J774.A1, 72 h. An outline of the steps:
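J-774A.1 mouse macrophages seeded 5 × 10^4 cells/well in RPMI-1640 + 10% FCS, 37 °C, CO2; after 24 h infected with stationary-phase luciferase-expressing promastigotes (2.5 × 10^5/well). Test material added in fresh complete medium (2.5–50 mg/ml range as printed), 72 h, 37 °C. Medium removed, PBS plus Steady-Glo, luminescence read. Inhibition vs untreated control RLU; IC50 by probit analysis.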
On the technique in general: A reporter such as luciferase makes a cellular process visible.

Values after ≈ are worked out from the molar mass of the structure shown. Active and inactive are the calls of the source. The calls are words filed in the database; no cut-off is given here.

As a reminder, the IC50 is the concentration that inhibits the measured activity by half. The term IC90 denotes the concentration needed for an effect of 90%. `COc1ccc(-n2ccc(=O)c(OCCCCCOc3c(C)n(-c4ccc(OC)cc4)ccc3=O)c2C)cc1`: in the test with Leishmania donovani [1], the IC50 is 12.6 µg/mL (≈ 23.7 µM) and the IC90 is 43.8 µg/mL (≈ 82.5 µM).
`Cc1c(OCCCCCOc2c(C)n(C3CCCCC3)ccc2=O)c(=O)ccn1C1CCCCC1`: in the test on Leishmania donovani [1], the IC50 is 4.57 µg/mL (≈ 9.47 µM) and the concentration for an effect of 90% (IC90) came to 18.6 µg/mL (≈ 38.6 µM). In the test with Leishmania donovani [2], this compound registered an IC90 of 62.23 µg/mL (≈ 129 µM) and an IC50 of 22.8 µg/mL (≈ 47.2 µM).
As to `Cc1occc(=O)c1OCCCCCOc1c(C)n(-c2ccc(F)cc2)ccc1=O`, in the test with Leishmania donovani [1], the IC50 amounted to 43.6 µg/mL (≈ 105 µM) and the IC90 came out at 856 µg/mL (≈ 2070 µM).
The corresponding values for `Cc1cccc(C)c1-n1ccc(=O)c(OCCCCCOc2c(C)occc2=O)c1C` are 17.9 µg/mL (≈ 42.2 µM) and 57.9 µg/mL (≈ 137 µM).
The matching figures for `Cc1occc(=O)c1OCCCCCOc1c(C)n(Cc2ccccc2)ccc1=O`: 13.5 µg/mL (≈ 33.1 µM) and 47.9 µg/mL (≈ 117 µM).
In the case of `Cc1c(OCCCCCOc2c(C)n(Cc3ccccc3)ccc2=O)c(=O)ccn1Cc1ccccc1`, in the test on Leishmania donovani [1], the IC50 came to 9.98 µg/mL (≈ 20 µM) and the IC90 worked out at 29.3 µg/mL (≈ 58.7 µM). In the test on Leishmania donovani [2], this compound showed an IC90 of 99.48 µg/mL (≈ 200 µM) and an IC50 of 13.2 µg/mL (≈ 26.4 µM).
The corresponding values for `COc1ccccc1-n1ccc(=O)c(OCCCCCOc2c(C)occc2=O)c1C` are 4.04 µg/mL (≈ 9.5 µM), 13.3 µg/mL (≈ 31.3 µM), 38.08 µg/mL (≈ 89.5 µM) and 5.32 µg/mL (≈ 12.5 µM).
For `C[C@@H]1[C@H](O)[C@@H](C)/C=C/C=C/C=C/C=C/C=C/C=C/C=C/[C@H](O[C@@H]2O[C@H](C)[C@@H](O)[C@H](N)[C@@H]2O)C[C@@H]2O[C@](O)(C[C@@H](O)C[C@@H](O)[C@H](O)CC[C@@H](O)C[C@@H](O)CC(=O)O[C@H]1C)C[C@H](O)[C@H]2C(=O)O` [AMPHOTERICIN B], in the test on Leishmania donovani [2], the IC90 was 0.1571 µg/mL (≈ 0.17 µM) and the IC50 turned out to be 0.00646 µg/mL (≈ 0.00699 µM).
Regarding `N=C(N)c1ccc(OCCCCCOc2ccc(C(=N)N)cc2)cc1` [PENTAMIDINE], in the test with Leishmania donovani [1], the half-inhibitory concentration (IC50) stood at 0.58 µg/mL (≈ 1.7 µM) and the IC90 came out at 0.88 µg/mL (≈ 2.58 µM).
The matching figures for `Cc1occc(=O)c1OCCCCCOc1c(C)n(-c2ccc(Cl)cc2)ccc1=O`: 15.7 µg/mL (≈ 36.5 µM) and 38.7 µg/mL (≈ 90.1 µM).
Turning to `Cc1occc(=O)c1OCCCCCOc1c(C)n(-c2ccc([N+](=O)[O-])cc2)ccc1=O`, the IC50 with Leishmania donovani [1] was 5.75 µg/mL (≈ 13.1 µM); in the test with Leishmania donovani [2] it was 6.15 µg/mL (≈ 14 µM). In addition, the values for the IC90 in the test with Leishmania donovani [1] and in the test on Leishmania donovani [2] were 20.2 µg/mL (≈ 45.9 µM) and 28.58 µg/mL (≈ 64.9 µM), respectively.
The matching figures for `Cc1cccc(C)c1-n1ccc(=O)c(OCCCCCOc2c(C)n(-c3c(C)cccc3C)ccc2=O)c1C`: 6.91 µg/mL (≈ 13.1 µM), 9.64 µg/mL (≈ 18.3 µM), 12.5 µg/mL (≈ 23.7 µM) and 48.43 µg/mL (≈ 92 µM).
For the compound `Cc1cccc(-n2ccc(=O)c(OCCCCCOc3c(C)n(-c4cccc(C)c4C)ccc3=O)c2C)c1C`, in the test on Leishmania donovani [1], the half-maximal inhibitory concentration (IC50) stood at 7.37 µg/mL (≈ 14 µM) and the IC90 was determined as 19.1 µg/mL (≈ 36.2 µM). In the test with Leishmania donovani [2], this compound came in with an IC90 of 42.3 µg/mL (≈ 80.3 µM) and an IC50 of 8.57 µg/mL (≈ 16.3 µM).
As for `Cc1c(OCCCCCOc2c(C)n(-c3ccc(F)cc3)ccc2=O)c(=O)ccn1-c1ccc(F)cc1`, the result in the test on Leishmania donovani [1] was inactive.
Take `Cc1occc(=O)c1OCCCCCOc1c(C)occc1=O`: the figures for the IC50 in the test on Leishmania donovani [1] and in the test on Leishmania donovani [2] were 18.7 µg/mL (≈ 58.3 µM) and 12.9 µg/mL (≈ 40.2 µM), respectively. The IC90 is 122 µg/mL (≈ 382 µM) in the test with Leishmania donovani [1] and 112.99 µg/mL (≈ 353 µM) in the test on Leishmania donovani [2].
In the test on Leishmania donovani [2], `CCCCCCCCCCCCCCCCOP(=O)([O-])OCC[N+](C)(C)C` [MILTEFOSINE] yielded an IC90 of 107.51 µg/mL (≈ 264 µM) and an IC50 of 33.9 µg/mL (≈ 83.2 µM).
Consider `Cc1c(OCCCCCOc2c(C)n(-c3ccccc3)ccc2=O)c(=O)ccn1-c1ccccc1`, for which, in the test on Leishmania donovani [1], the IC50 was 22.7 µg/mL (≈ 48.2 µM) and the IC90 is 49.8 µg/mL (≈ 106 µM).
Turning to `Cc1occc(=O)c1OCCCCCOc1c(C)n(C2CCCCC2)ccc1=O`, in the test with Leishmania donovani [1], the half-maximal inhibitory concentration (IC50) was 4.59 µg/mL (≈ 11.4 µM) and the IC90 was determined as 10.7 µg/mL (≈ 26.6 µM). Further, in the test with Leishmania donovani [2], the IC90 worked out at 102.89 µg/mL (≈ 256 µM) and inhibition was half-maximal at 24 µg/mL (≈ 59.8 µM) (IC50).
